# This excerpt belongs to a sample that is enriched for hits.
# PvdQ inh = P. aeruginosa PvdQ acylase inhibition; inhibition, % at 10 µM; purified PvdQ acylase, fluorescence plate reader; 340,000 compounds, 0.063% hits; in the data active means inhibition above about 30%, passing the limit was not always enough;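 further: 0% = vehicle neutral wells and 100% = reference inhibitor wells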
# XBP1 UPR activ = activators of adaptive arm of unfolded protein response (XBP1); 330,000 compounds, 0.33% hits; AID 463104; activation, % at 20 µM; CHO-XBP1 luciferase reporter, IRE1-XBP1 UPR activation, luminescence; percent of tunicamycin response, DMSO as zero;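 active means versus positive control, 20 µM dose yields 30% or more activation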;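 further: 100% = tunicamycin at 10 µg/mL and 0% = DMSO only wells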
#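 Material: CHO cell line with stable XBP1 luciferase reporter; schedule: 16-18 h cell attachment at 37 °C, then 6 h compound exposure; signal: glow luminescence from Steady-Glo reagent; medium: serum-containing F12 medium, 10% FBS; benchmarks: tunicamycin 10 µg/mL and vehicle-only wells; read-out: percent activation relative to tunicamycin reference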
# CHOP inhibitor = CHOP inhibition in unfolded protein response. CHO-K1 CHOP-promoter luciferase, tunicamycin-induced, 15-18 h. 220,000 compounds, 3.8% hits. AID 2732. inhibition, % at 10 µM;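 active means compounds that reduced the stress-induced luciferase reporter signal by more than about 70% of percent inhibition, limit read from the data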;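 further: 0% = tunicamycin plus vehicle and 100% = wells without tunicamycin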
# UPR CHOP act = activators of apoptotic arm of unfolded protein response (CHOP); CHO-CHOP luciferase reporter, UPR activation, luminescence; percent of tunicamycin response over DMSO baseline; activation, % at 10 µM; 330,000 compounds, 0.34% hits; AID 449763;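 active means at 10 µM dose, activation of 40% or more, normalized to positive control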;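 further: 100% = tunicamycin at 10 µg/mL and 0% = DMSO alone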
#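 Evaluation: % reporter activation, DMSO baseline versus tunicamycin full activation; System: CHO-CHOP luciferase reporter cell line; Input: 500 cells/well; Incubation: 6 h compound treatment, 37 °C; Measured by: Steady-Glo luciferase luminescence; Dosing: one dose, 10 µM in 0.5% DMSO; Buffer or medium: F12 medium, 10% FBS; Benchmarks: positive tunicamycin 10 µg/mL, negative DMSO alone.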
# * marks the source's active call; other numbers are inactive results; · = no result shown.
SMILES,PvdQ inh,XBP1 UPR activ,CHOP inhibitor,UPR CHOP act
O=C(NC1CCCCCC1)c1c2c(nc3ccccc13)CCN(Cc1ccccc1)C2,-14,0,27,-1
COc1cc(NS(=O)(=O)c2ccc(Nc3nc(-c4ccccn4)cs3)cc2)nc(OC)n1,-2,-4,-18,-1
COc1c(F)c(F)c(C(=O)Nc2ccc(-c3nc4ccccc4[nH]3)cc2)c(F)c1F,-6,-1,83*,1
Cc1ccc(S(=O)(=O)NC(=O)Nc2ccc(C)cc2C)cc1,-10,-4,·,-3
Cc1ccc(OCc2nc(-c3ccccn3)no2)c(Br)c1,-12,-2,68,-3
O=C(O)C1=C(C(=O)Nc2cccc(C(F)(F)F)c2)CCCC1,-20,-3,12,-2
Cc1cccc(CCNC(=O)CCS(=O)(=O)c2ccc(Br)cc2)c1,8,-3,10,1
CCc1cc2c3c(c(=O)oc2cc1O)CCCC3,-7,1,90*,-1
CCCc1ccc(OCc2ccc(C(=O)N3CCN(c4ccccn4)CC3)o2)c(OC)c1,-1,0,79*,0
Cc1ccccc1S(=O)(=O)c1c(C)cc(C)n(CC(C)C)c1=O,5,0,86*,0
Cc1ccc(C)c(NC(=S)NNC(=O)c2csc3c2CCCC3)c1,8,-1,52,2
O=[N+]([O-])c1cccc(/C=N/n2c(-c3cccnc3)n[nH]c2=S)c1,-5,1,1,4
CCOC(=O)C1CCN(C(=S)Nc2cc(OC)c(OC)cc2C(=O)OC)CC1,-15,-2,12,-1
O=C(C[n+]1ccccn1)c1ccccc1,1,-3,·,1
CCCCCCCCOC(=O)c1c(CSC(=N)N)n(C)c2cc(Br)c(OC(C)=O)cc12,·,-8,100*,0
CCc1ccc(Nc2nc(N)nc(CSc3nc4ccccc4s3)n2)cc1,-12,1,73*,2
CCOC(=O)CNC(=O)CSc1nc2cccnc2n1Cc1ccccc1,-19,0,0,-2
COc1ccc(-c2cc(C(=O)N3CC4(C)CC3CC(C)(C)C4)no2)cc1 (stereo not given),-14,-2,-7,-1
O=c1cc2c(nn1Cc1ccccc1Cl)-c1ccccc1CC2,-1,2,86*,1
CCOC(=O)C1(Cc2cccc(OC)c2)CCCN(C(=O)CNC(C)=O)C1 (stereo not given),-8,-4,·,7
CS(=O)(=O)N(CC(O)CON=C1c2ccccc2-c2ccccc21)c1ccc(F)cc1 (stereo not given),5,1,73*,2
COc1ccc(CNS(=O)(=O)c2ccc(OC)cc2)cc1,4,-3,12,-5
CCN1C(=O)[C@H]2[C@@H](c3ccc(C)cc3)N3C(=O)N(c4cccc(Br)c4)C(=O)[C@@]3(CC(C)C)[C@H]2C1=O,1,-2,·,-1
O=C(CCn1c(=O)[nH]c2ccccc2c1=O)N1CCN(c2cccc(C(F)(F)F)c2)CC1,-14,1,40,-1
CCOC(=O)N=Nc1c(O)n(Cc2ccccc2)c2ccccc12,-7,3,80*,1
SMILES,PvdQ inh,XBP1 UPR activ,CHOP inhibitor,UPR CHOP act
N#Cc1c(-c2ccc(Br)cc2)cc(-c2cccnc2)nc1N,12,-3,-18,-2
Cc1cc(C)c(S(=O)(=O)/N=C2\C=C(NS(=O)(=O)c3ccccc3)C(=O)c3ccccc32)c(C)c1,-14,-4,·,5
COCCN1CCN(c2cc(-c3ccccc3)nc3cc(-c4cccc(F)c4)nn23)CC1,9,0,80*,6
COc1ccc(Nc2nc(OC)nc(N3CCN(c4ccc(OC)cc4)CC3)n2)cc1,-11,·,77*,·
CN(C)C=NC(=O)c1[nH]c2ccc(Cl)cc2c1-c1ccccc1,-6,5,·,10
COc1ccc(C(C#N)c2ccc(Cl)nn2)cc1 (stereo not given),46*,2,-7,0
CCOc1ccc(N2C(=O)CC(Sc3nnnn3-c3ccccc3)C2=O)cc1 (stereo not given),-15,·,108*,·
COc1ccccc1/C=C/C(=O)Nc1cccc(S(=O)(=O)NC2=NCCCCC2)c1,-7,1,30,1
Cc1cc(S(=O)(=O)Nc2ccc(C(=O)NCC(C)(C)N3CCOCC3)cc2)ccc1F,1,-4,·,1
O=C(NCc1ccco1)c1cc2n(n1)C(C(F)(F)F)CC(c1ccc(Br)cc1)N2 (stereo not given),-16,0,77*,2
CCC1=NN(S(=O)(=O)c2ccc(C)cc2)C(O)(C(F)(F)F)C1 (stereo not given),-29,-2,5,-1
O=C(NCCc1c[nH]c2ccccc12)C(=O)NCC1OCCCN1S(=O)(=O)c1cccs1 (stereo not given),-10,4,8,0
CC1=C(C(=O)OC2CCCCC2)C(c2cccs2)n2c(nc3ccccc32)N1 (stereo not given),-9,3,84*,2
C/C(=C\c1ccccc1)C(=O)N1CCN(c2cccc(C(F)(F)F)c2)CC1,-14,0,82*,8
C=CCn1c(SCc2nc3ccccc3c(=O)[nH]2)nnc1-c1cc2cc(Cl)ccc2o1,-1,7,83*,0
CC(C)CCn1c(SCC(=O)NC2CCS(=O)(=O)C2)nc2cc(Cl)ccc2c1=O (stereo not given),3,-4,·,0
CC(=O)c1c(C)[nH]c(C(=O)N2CCN(c3ccc(F)cc3)CC2)c1C,-21,-2,84*,0
CCOC(=O)c1cnc2ccc(C)cc2c1Nc1ccc(N2CCOCC2)cc1,2,-2,72*,1
CCc1ccc(NC(=O)Cn2c(=O)n(CCCC(=O)NCc3ccco3)c(=O)c3ccccc32)cc1,-17,-2,76*,1
O=C(CCc1nc(-c2ccccc2)no1)Nc1cc(C(F)(F)F)ccc1Cl,-14,-1,93*,7
CCc1ccc2c(c1)C(c1ccncc1)=NNC(c1ccccc1)=N2,-6,4,8,3
CC1(c2ccc3c(c2)OCCO3)NC(=O)N(CC(=O)Nc2c(F)cccc2F)C1=O (stereo not given),-3,-1,·,0
O=C(CN1C(=O)/C(=C\c2ccc(F)cc2)Oc2ccccc21)N1CCN(c2ccccn2)CC1,-17,19,90*,6
COc1cc(C(=O)Oc2cccc(Nc3ncnc4ccccc34)c2)cc(OC)c1OC,-21,2,92*,0
CCC(CC)NC(=O)CON=C1c2ccccc2-c2ccccc21,-6,-2,72*,0
SMILES,PvdQ inh,XBP1 UPR activ,CHOP inhibitor,UPR CHOP act
CCN1CC=C2C(C#N)=C(N)C(C#N)(C#N)C(CCc3ccccc3)C2C1 (stereo not given),1,0,-23,4
COc1ccc2nc(NC(=O)c3ccc4ncsc4c3)sc2c1,11,8,91*,6
CCCNS(=O)(=O)c1ccc(Oc2ncc(C(F)(F)F)cc2Cl)cc1,-16,4,74*,0
CCOc1ccc(-c2[nH]ncc2Oc2ccccc2OCC)c(O)c1,-11,3,80*,-1
CC(C)c1ccccc1OCC(=O)NC1CCCc2ccccc21 (stereo not given),9,1,75*,3
O=C(c1ccc(F)cc1)N1CCN(S(=O)(=O)c2ccc(Br)cc2)CC1,-16,-3,·,1
Cc1ccc(Cn2nc3c(cc2=O)CCc2ccccc2-3)cc1,-5,4,32,0
